Publication PMC7572827 (Clinical cancer research : an official journal of the …, 2020)
“And” between values parts separate entries of the source, which are not always exact repeats. Identical values can stand only once. “Also recorded” adds a separate entry of the source. Like-named read-outs stand apart in the source and are kept apart here.

Legend:
Assay type in all cases: in vivo, human
MYC and AR-signaling = assay: RNA-seq gene set enrichment analysis of paired metastatic tumor biopsies; settings: four patients, with enzalutamide, median eight weeks of treatment
[1] = Phase 1b/2a safety: treatment-related adverse events
In short: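 Open-label, multicenter phase 1b/2 trial in progressive mCRPC patients resistant to abiraterone and/or enzalutamide. Test compound was given orally once daily, starting at 36 mg, with 3+3 escalation up to 144 mg daily. Expansion cohorts received 48 or 96 mg daily. All patients took enzalutamide 160 mg daily, with a 14-day enzalutamide lead-in if not already on it. Cycles were 28 days. Adverse events were graded by CTC v4.0, with assessments weekly in cycles 1–2, every 2 weeks in cycle 3, then every 4 weeks.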

[2] = system: metastatic castration-resistant prostate cancer (mCRPC)
[3] = system: BET inhibitor target genes MYC, IL-8, CCR1, GPR183, IL1RN; assay: Whole blood RNA expression of BET inhibitor target genes
In short: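 mCRPC patients received the oral test compound once daily plus enzalutamide 160 mg daily. Whole blood RNA was sampled pre-dose and 2, 4, 6 and 24 h after the cycle 1 day 1 dose. Panel: MYC, IL-8, CCR1, GPR183, HEXIM1, IL1RN. Expression change was correlated with parent plus active metabolite exposure: AUC0–2 for MYC and GPR183, AUC0–4 for CCR1, IL1RN and IL-8. Exposure was measured by plasma LC/MS/MS.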

CNc1nc2ncc(-c3c(C)noc3C)cc2n1Cc1ccccc1 [ZEN-3694]
Gene set enrichment, on-treatment versus baseline tumor biopsies (MYC and AR-signaling): down-regulation of expression of MYC and AR-signaling | Treatment-related AE all grades, patients: Fatigue ([1]; 36mg QD n=4): 1 | Treatment-related AE all grades, patients: Visual symptoms ([1]; 36mg QD n=4): 3 | Treatment-related AE all grades, patients: Weight loss & Abnormal WL ([1]; 36mg QD n=4): 1 | Treatment-related AE all grades, patients: Constipation ([1]; 48 mg QD n=21): 1 | Treatment-related AE all grades, patients: Decreased Appetite ([1]; 48 mg QD n=21): 2 | Treatment-related AE all grades, patients: Dysgeusia ([1]; 48 mg QD n=21): 2 | Treatment-related AE all grades, patients: Dyspepsia ([1]; 48 mg QD n=21): 1 | Treatment-related AE all grades, patients: Fatigue ([1]; 48 mg QD n=21): 8 | Treatment-related AE all grades, patients: Nausea ([1]; 48 mg QD n=21): 7 | Treatment-related AE all grades, patients: Photopsia ([1]; 48 mg QD n=21): 1 | Treatment-related AE all grades, patients: Photosensitivity ([1]; 48 mg QD n=21): 2 | Treatment-related AE all grades, patients: Rash maculopapular ([1]; 48 mg QD n=21): 3 | Treatment-related AE all grades, patients: Thrombocytopenia ([1]; 48 mg QD n=21): 1 | Treatment-related AE all grades, patients: Visual symptoms ([1]; 48 mg QD n=21): 12 | Treatment-related AE all grades, patients: Vomiting ([1]; 48 mg QD n=21): 1 | Treatment-related AE all grades, patients: Decreased Appetite ([1]; 72mg QD n=6): 1 | Treatment-related AE all grades, patients: Diarrhea ([1]; 72mg QD n=6): 1 | Treatment-related AE all grades, patients: Dizziness ([1]; 72mg QD n=6): 1 | Treatment-related AE all grades, patients: Dysgeusia ([1]; 72mg QD n=6): 0 | Treatment-related AE all grades, patients: Fatigue ([1]; 72mg QD n=6): 2 | Treatment-related AE all grades, patients: Nausea ([1]; 72mg QD n=6): 3 | Treatment-related AE all grades, patients: Taste disorder ([1]; 72mg QD n=6): 1 | Treatment-related AE all grades, patients: Thrombocytopenia ([1]; 72mg QD n=6): 2 | Treatment-related AE all grades, patients: Visual symptoms ([1]; 72mg QD n=6): 6 | Treatment-related AE all grades, patients: Weight loss & Abnormal WL ([1]; 72mg QD n=6): 1 | Treatment-related AE all grades, patients: Blood creatinine Increased ([1]; 96mg QD n=31): 3 | Treatment-related AE all grades, patients: Constipation ([1]; 96mg QD n=31): 3 | Treatment-related AE all grades, patients: Decreased Appetite ([1]; 96mg QD n=31): 10 | Treatment-related AE all grades, patients: Diarrhea ([1]; 96mg QD n=31): 5 | Treatment-related AE all grades, patients: Dizziness ([1]; 96mg QD n=31): 3 | Treatment-related AE all grades, patients: Dysgeusia ([1]; 96mg QD n=31): 10 | Treatment-related AE all grades, patients: Dyspepsia ([1]; 96mg QD n=31): 2 | Treatment-related AE all grades, patients: Fatigue ([1]; 96mg QD n=31): 13 | Treatment-related AE all grades, patients: Nasal congestion ([1]; 96mg QD n=31): 3 | Treatment-related AE all grades, patients: Nausea ([1]; 96mg QD n=31): 17 | Treatment-related AE all grades, patients: Photopsia ([1]; 96mg QD n=31): 3 | Treatment-related AE all grades, patients: Photosensitivity ([1]; 96mg QD n=31): 3 | Treatment-related AE all grades, patients: Rash ([1]; 96mg QD n=31): 3 | Treatment-related AE all grades, patients: Rash maculopapular ([1]; 96mg QD n=31): 1 | Treatment-related AE all grades, patients: Taste disorder ([1]; 96mg QD n=31): 3 | Treatment-related AE all grades, patients: Thrombocytopenia ([1]; 96mg QD n=31): 6 | Treatment-related AE all grades, patients: Vision blurred ([1]; 96mg QD n=31): 2 | Treatment-related AE all grades, patients: Visual symptoms ([1]; 96mg QD n=31): 17 | Treatment-related AE all grades, patients: Vomiting ([1]; 96mg QD n=31): 3 | Treatment-related AE all grades, patients: Weight loss & Abnormal WL ([1]; 96mg QD n=31): 3 | Dose-limiting toxicity ([1]; 96 mg/day dose level, Grade 3 nausea, cycle 1): One patient | Treatment-related AE all grades, patients: Decreased Appetite ([1]; 120mg QD N=4): 3 | Treatment-related AE all grades, patients: Dysgeusia ([1]; 120mg QD N=4): 1 | Treatment-related AE all grades, patients: Fatigue ([1]; 120mg QD N=4): 3 | Treatment-related AE all grades, patients: Nausea ([1]; 120mg QD N=4): 3 | Treatment-related AE all grades, patients: Vision blurred ([1]; 120mg QD N=4): 1 | Treatment-related AE all grades, patients: Visual symptoms ([1]; 120mg QD N=4): 4 | Treatment-related AE all grades, patients: Vomiting ([1]; 120mg QD N=4): 1 | Treatment-related AE all grades, patients: Weight loss & Abnormal WL ([1]; 120mg QD N=4): 1 | Patients requiring dose reduction and/or discontinuation ([1]; 120 mg/day): 75% | Treatment-related AE all grades, patients: Decreased Appetite ([1]; 144mg QD N=3): 2 | Treatment-related AE all grades, patients: Dysgeusia ([1]; 144mg QD N=3): 3 | Treatment-related AE all grades, patients: Fatigue ([1]; 144mg QD N=3): 1 | Treatment-related AE all grades, patients: Nausea ([1]; 144mg QD N=3): 2 | Treatment-related AE all grades, patients: Rash maculopapular ([1]; 144mg QD N=3): 1 | Treatment-related AE all grades, patients: Thrombocytopenia ([1]; 144mg QD N=3): 1 | Treatment-related AE all grades, patients: Visual symptoms ([1]; 144mg QD N=3): 2 | Treatment-related AE all grades, patients: Weight loss & Abnormal WL ([1]; 144mg QD N=3): 2 | Patients requiring dose reduction and/or discontinuation ([1]; 144 mg/day): 100% | Treatment-related AE all grades, patients: Blood creatinine Increased ([1]; 6Dmg QD n=6): 2 | Treatment-related AE all grades, patients: Decreased Appetite ([1]; 6Dmg QD n=6): 2 | Treatment-related AE all grades, patients: Dysgeusia ([1]; 6Dmg QD n=6): 0 | Treatment-related AE all grades, patients: Fatigue ([1]; 6Dmg QD n=6): 1 | Treatment-related AE all grades, patients: Nausea ([1]; 6Dmg QD n=6): 2 | Treatment-related AE all grades, patients: Taste disorder ([1]; 6Dmg QD n=6): 1 | Treatment-related AE all grades, patients: Thrombocytopenia ([1]; 6Dmg QD n=6): 1 | Treatment-related AE all grades, patients: Visual symptoms ([1]; 6Dmg QD n=6): 4 | Treatment-related AE all grades, patients: Blood creatinine Increased ([1]; TOTAL n=75): 5 (6.7) n (%) | Treatment-related AE all grades, patients: Constipation ([1]; TOTAL n=75): 4 (5.3) n (%) | Treatment-related AE all grades, patients: Decreased Appetite ([1]; TOTAL n=75): 20 (26.7) n (%) | Treatment-related AE all grades, patients: Diarrhea ([1]; TOTAL n=75): 6(8) n (%) | Treatment-related AE all grades, patients: Dizziness ([1]; TOTAL n=75): 4 (5.3) n (%) | Treatment-related AE all grades, patients: Dysgeusia ([1]; TOTAL n=75): 16 (21.3) n (%) | Treatment-related AE all grades, patients: Dyspepsia ([1]; TOTAL n=75): 3(4) n (%) | Treatment-related AE all grades, patients: Fatigue ([1]; TOTAL n=75): 29 (38.7) n (%) | Treatment-related AE all grades, patients: Nasal congestion ([1]; TOTAL n=75): 3(4) n (%) | Treatment-related AE all grades, patients: Nausea ([1]; TOTAL n=75): 34 (45.3) n (%) | Treatment-related AE all grades, patients: Photopsia ([1]; TOTAL n=75): 4 (5.3) n (%) | Treatment-related AE all grades, patients: Photosensitivity ([1]; TOTAL n=75): 5 (6.7) n (%) | Treatment-related AE all grades, patients: Rash ([1]; TOTAL n=75): 3(4) n (%) | Treatment-related AE all grades, patients: Rash maculopapular ([1]; TOTAL n=75): 5 (6.7) n (%) | Treatment-related AE all grades, patients: Taste disorder ([1]; TOTAL n=75): 5 (6.7) n (%) | Treatment-related AE all grades, patients: Thrombocytopenia ([1]; TOTAL n=75): 11 (14.7) n (%) | Treatment-related AE all grades, patients: Vision blurred ([1]; TOTAL n=75): 3(4) n (%) | Treatment-related AE all grades, patients: Visual symptoms ([1]; TOTAL n=75): 48 (64) n (%) | Treatment-related AE all grades, patients: Vomiting ([1]; TOTAL n=75): 5 (6.7) n (%) | Treatment-related AE all grades, patients: Weight loss & Abnormal WL ([1]; TOTAL n=75): 8(10.7) n (%) | Maximum tolerated dose ([1]; ZEN-3694 36 to 144 mg daily with enzalutamide 160 mg daily): without reaching an MTD; also recorded: not reached | Patients requiring dose reduction and/or treatment discontinuation due to adverse events ([1]; all dose levels, 24/75): 32% | Patients with Grade ≥ 3 treatment-related adverse event ([1]; all dose levels, n=75, with enzalutamide): 18.7% | Patients requiring dose reduction and/or discontinuation ([1]; doses from 36 mg – 96 mg/day): 10%−35% | Recommended phase 2 dose ([1]; in combination with enzalutamide): 96 mg/day | Grade ≥ 3 nausea ([1]; n=75, with enzalutamide): 4% | Patients discontinued for adverse event ([1]; nine patients): 12% | Patients remaining on treatment without progression at data cut-off ([2]; 7 patients): 9% | Patients on treatment greater than 24 months without progression ([2]; four patients): 5% | Median time to progression (TTP) ([2]; higher canonical AR transcriptional activity in baseline biopsy): 19 weeks | Composite median radiographic or clinical progression-free survival ([2]; overall cohort): 5.5 months | Median radiographic progression-free survival (rPFS) ([2]; overall cohort, with enzalutamide): 9.0 months and 9 months | Median rPFS ([2]; patients that had progressed on abiraterone): 7.8 months | Median rPFS ([2]; primary resistance to prior first-line AR targeted therapy, progression within 6 months, N = 12): 10.6 months | Composite median PFS ([2]; primary resistance, progression within 16 weeks, N = 5): 10.6 months | Composite median radiographic or clinical progression-free survival ([2]; prior progression on abiraterone): 5.5 months | Median rPFS ([2]; radiographic progression at study entry): 7.8 months | Median rPFS ([2]; serum PSA consistently rose beyond 12 weeks, N = 21): 7.2 months | Median rPFS ([2]; tumors with high AR activity): 4.3 months | Median rPFS ([2]; tumors with low AR score): 10.4 months | Median TTP ([2]; without aggressive variant clinical features, p = 0.24): 5.5 months | Mean difference in whole blood RNA expression of BETi targets ([3]; 4 hours post-ZEN-3694 dose, p ≤ 0.0001): up to 4 fold | Decrease in whole blood mRNA levels of BET inhibitor target genes MYC, IL-8, CCR1, GPR183, IL1RN ([3]; dose-dependent, post-C1D1 dose): 2–4 fold | Dose level at which decrease in BET inhibitor target gene expression plateaus ([3]; in vivo): ≥ 96 mg | Duration of decrease in whole blood mRNA levels of BET inhibitor target genes ([3]; in vivo): at least 8 hours
